ChEMBL document CHEMBL1275525, “Activity of hydroxyurea against Leishmania mexicana” (2008)
In brackets after ≈: the same amount, converted by molar mass. Activity calls are given as the source filed them. No cut-off for these calls is given here.

Legend:
Leishmania mexicana [1] = assay: Antileishmanial activity against Leishmania mexicana MNYC/BZ/62/M379 promastigotes at 10 ug/ml after 48 hrs by hemocytometer; format: functional, organism-based
Leishmania mexicana [2] = assay: Antileishmanial activity against Leishmania mexicana MHOM/MX/00/Tab3 promastigotes at 10 ug/ml after 48 hrs by hemocytometer; format: functional, organism-based
Leishmania mexicana [3] = assay: Antileishmanial activity against Leishmania mexicana MNYC/BZ/62/M379 promastigotes at 100 ug/ml after 48 hrs by hemocytometer; format: functional, organism-based
Leishmania mexicana [4] = assay: Antileishmanial activity against Leishmania mexicana MHOM/MX/00/Tab3 promastigotes at 100 ug/ml after 48 hrs by hemocytometer; format: functional, organism-based
Leishmania mexicana [5] = assay: Antileishmanial activity against Leishmania mexicana MNYC/BZ/62/M379 promastigotes assessed as survival rate after 6 days by hemocytometer; format: functional
Summary of the method: (§1)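 Promastigotes were grown cell-free at 26°C in DMEM with 10% heat-inactivated FCS, with drug at 0.01–100 µg/ml. Parasite density was counted by hemacytometer every other day, and the value was taken on day 6. Data were recorded in triplicate, and experiments were run four times.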

Leishmania mexicana [6] = assay: Antileishmanial activity against Leishmania mexicana MHOM/MX/00/Tab3 promastigotes assessed as survival rate after 6 days by hemocytometer; format: functional; summary of the method: as §1
Leishmania mexicana [7] = assay: Antileishmanial activity against Leishmania mexicana MNYC/BZ/62/M379 promastigotes measured on day 6 by hemocytometer; format: functional; conditions: MNYC/BZ/62/M379, 144 h, read-out: ED50 (the source's name)
Summary of the method: (§2)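 Promastigotes were cultured cell-free at 26°C in DMEM with 10% heat-inactivated FCS, with hydroxyurea at 0.01-100 µg/ml. Density was counted by hemacytometer every other day, and inhibition versus untreated control was taken on day 6 of culture.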

Leishmania mexicana [8] = assay: Antileishmanial activity against Leishmania mexicana MHOM/MX/00/Tab3 promastigotes measured on day 6 by hemocytometer; format: functional; conditions: MHOM/MX/00/Tab3, 144 h, read-out: ED50 (the source's name); summary of the method: as §2
Leishmania mexicana [9] = assay: Antileishmanial activity against Leishmania mexicana MHOM/MX/00/Tab3 infected in BALB/c mouse macrophage assessed as growth inhibition at 1 ug/ml after 6 days by hemocytometer; format: functional
Summary of the method: (§3)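 Resident peritoneal macrophages from male BALB/c mice were plated at 10^6 cells/ml and incubated for 24 h at 32°C in 5% CO2. Adherent cells were infected with 10^7 mid-log amastigote-like forms for 48 h at 32°C, then washed. Drug was applied for 6 days at 32°C, then replaced with drug-free medium and shifted to 26°C. Released promastigotes were counted by hemacytometer 6 days later, in triplicate. Inhibition = 100×(Tc−Tp)/Tc versus untreated.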

Leishmania mexicana [10] = assay: Antileishmanial activity against Leishmania mexicana MHOM/MX/00/Tab3 infected in BALB/c mouse macrophage assessed as growth inhibition at 10 ug/ml after 6 days by hemocytometer; format: functional; summary of the method: as §3
Leishmania mexicana [11] = assay: Antileishmanial activity against Leishmania mexicana MHOM/MX/00/Tab3 infected in BALB/c mouse macrophage assessed as growth inhibition at 100 ug/ml after 6 days by hemocytometer; format: functional; conditions: MHOM/MX/00/Tab3, 144 h
Summary of the method: (§4)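 Peritoneal resident macrophages from male BALB/c mice (20-25 g) were pooled, washed, plated at 10^6 cells/ml, and left to adhere for 24 h at 32°C in 5% CO2. Adherent cells were infected with 10^7 mid-log amastigote-like forms for 48 h, then washed. Drug was given at 0.01-100 µg/ml for 3, 6, 9 or 12 days at 32°C. After removal, plates moved to 26°C; released promastigotes were hemacytometer-counted 6 days later. Inhibition = 100 x (Tc − Tp)/Tc; triplicate.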

Leishmania mexicana [12] = assay: Antileishmanial activity against Leishmania mexicana MNYC/BZ/62/M379 infected in BALB/c mouse macrophage assessed as growth inhibition at 1 ug/ml after 6 days by hemocytometer; format: functional; summary of the method: as §3
Leishmania mexicana [13] = assay: Antileishmanial activity against Leishmania mexicana MNYC/BZ/62/M379 infected in BALB/c mouse macrophage assessed as growth inhibition at 10 ug/ml after 6 days by hemocytometer; format: functional; summary of the method: as §3
Leishmania mexicana [14] = assay: Antileishmanial activity against Leishmania mexicana MNYC/BZ/62/M379 infected in BALB/c mouse macrophage assessed as growth inhibition at 100 ug/ml after 6 days by hemocytometer; format: functional; conditions: MNYC/BZ/62/M379, 144 h; summary of the method: as §4
Leishmania mexicana [15] = assay: Antileishmanial activity against Leishmania mexicana MHOM/MX/00/Tab3 infected in BALB/c mouse macrophage measured on day 6 by hemocytometer; format: functional; conditions: MHOM/MX/00/Tab3, 144 h, read-out: ED50 (the source's name); summary of the method: as §4
Leishmania mexicana [16] = assay: Antileishmanial activity against Leishmania mexicana MNYC/BZ/62/M379 infected in BALB/c mouse macrophage measured on day 6 by hemocytometer; format: functional; conditions: MNYC/BZ/62/M379, 144 h, read-out: ED50 (the source's name); summary of the method: as §4
Leishmania mexicana [17] = assay: Cell cycle arrest in Leishmania mexicana assessed as accumulation at G2/M phase at 10 ug/ml after 48 hrs by fluorescence-activated cell sorter; format: functional, organism-based
Summary of the method: (§5)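 Mid-log promastigotes were exposed 48 h at 26°C to 1, 10 or 100 µg/ml, washed in PBS with 0.02 M EDTA, and fixed in cold methanol for 24 h. They were then stained 20 min at 25°C with RNase I (50 µg/ml) and PI (25 µg/ml), kept on ice, and analysed by FACS for DNA content.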

Leishmania mexicana [18] = assay: Cell cycle arrest in Leishmania mexicana assessed as accumulation at G2/M phase at 100 ug/ml after 48 hrs by fluorescence-activated cell sorter; format: functional, organism-based; summary of the method: as §5
Leishmania mexicana [19] = assay: Cell cycle arrest in Leishmania mexicana assessed as accumulation at G2/M phase at 1 ug/ml after 48 hrs by fluorescence-activated cell sorter; format: functional, organism-based; summary of the method: as §5
Leishmania mexicana [20] = assay: Antileishmanial activity against Leishmania mexicana infected in BALB/c mouse macrophage assessed as growth inhibition at 0.01 ug/ml after 3 days by hemocytometer; format: functional; conditions: 72 h; summary of the method: as §4
Leishmania mexicana [21] = assay: Antileishmanial activity against Leishmania mexicana infected in BALB/c mouse macrophage assessed as growth inhibition at 0.01 ug/ml after 12 days by hemocytometer; format: functional; conditions: 288 h; summary of the method: as §4
Leishmania mexicana [22] = assay: Antileishmanial activity against Leishmania mexicana infected in BALB/c mouse macrophage assessed as growth inhibition at 0.1 ug/ml after 3 days by hemocytometer; format: functional; conditions: 72 h; summary of the method: as §4
Leishmania mexicana [23] = assay: Antileishmanial activity against Leishmania mexicana infected in BALB/c mouse macrophage assessed as growth inhibition at 0.1 ug/ml after 12 days by hemocytometer; format: functional; conditions: 288 h; summary of the method: as §4
Leishmania mexicana [24] = assay: Antileishmanial activity against Leishmania mexicana infected in BALB/c mouse macrophage assessed as growth inhibition at 1 ug/ml after 3 days by hemocytometer; format: functional; conditions: 72 h; summary of the method: as §4
Leishmania mexicana [25] = assay: Antileishmanial activity against Leishmania mexicana infected in BALB/c mouse macrophage assessed as growth inhibition at 1 ug/ml after 12 days by hemocytometer; format: functional; conditions: 288 h; summary of the method: as §4
Leishmania mexicana [26] = assay: Antileishmanial activity against Leishmania mexicana infected in BALB/c mouse macrophage assessed as growth inhibition at 10 ug/ml after 3 days by hemocytometer; format: functional; conditions: 72 h; summary of the method: as §4
Leishmania mexicana [27] = assay: Antileishmanial activity against Leishmania mexicana infected in BALB/c mouse macrophage assessed as growth inhibition at 10 ug/ml after 12 days by hemocytometer; format: functional; conditions: 288 h; summary of the method: as §4
Leishmania mexicana [28] = assay: Antileishmanial activity against Leishmania mexicana infected in BALB/c mouse macrophage assessed as growth inhibition at 100 ug/ml after 3 days by hemocytometer; format: functional, organism-based; summary of the method: as §4
Leishmania mexicana [29] = assay: Antileishmanial activity against Leishmania mexicana promastigotes assessed as parasite burden at 1 ug/ml after 8 days by hemacytometer
Leishmania mexicana [30] = assay: Antileishmanial activity against Leishmania mexicana promastigotes assessed as parasite burden at 10 ug/ml after 8 days by hemacytometer
Leishmania mexicana [31] = assay: Antileishmanial activity against Leishmania mexicana promastigotes assessed as parasite burden at 100 ug/ml after 8 days by hemacytometer
Leishmania mexicana [32] = assay: Antileishmanial activity against Leishmania mexicana MHOM/MX/00/Tab3 infected in BALB/c mouse macrophage assessed as growth inhibition at 25 ug/ml after 6 days by hemocytometer; format: functional, organism-based
Leishmania mexicana [33] = assay: Antileishmanial activity against Leishmania mexicana MNYC/BZ/62/M379 infected in BALB/c mouse macrophage assessed as growth inhibition at 25 ug/ml after 6 days by hemocytometer; format: functional, organism-based

Compound: NC(=O)NO [HYDROXYUREA]
- Activity (Leishmania mexicana [1]): Active
- Activity (Leishmania mexicana [2]): Active
- Activity (Leishmania mexicana [3]): Active
- Activity (Leishmania mexicana [4]): Active
- Survival (Leishmania mexicana [5]): 11.6%
- Survival (Leishmania mexicana [6]): 3.1%
- EC50 (Leishmania mexicana [7]): 0.05 µg/mL (≈ 0.657 µM)
- EC50 (Leishmania mexicana [8]): 0.05 µg/mL (≈ 0.657 µM)
- inhibition at 1 µg/mL (Leishmania mexicana [9]; MHOM/MX/00/Tab3, 144 h): 96%
- inhibition at 10 µg/mL (Leishmania mexicana [10]; MHOM/MX/00/Tab3, 144 h): 100%
- inhibition at 100 µg/mL (Leishmania mexicana [11]): 100%
- inhibition at 1 µg/mL (Leishmania mexicana [12]; MNYC/BZ/62/M379, 144 h): 94%
- inhibition at 10 µg/mL (Leishmania mexicana [13]; MNYC/BZ/62/M379, 144 h): 100%
- inhibition at 100 µg/mL (Leishmania mexicana [14]): 100%
- EC50 (Leishmania mexicana [15]): 0.015 µg/mL (≈ 0.197 µM)
- EC50 (Leishmania mexicana [16]): 0.015 µg/mL (≈ 0.197 µM)
- Activity (Leishmania mexicana [17]): Active
- Activity (Leishmania mexicana [18]): Active
- Activity (Leishmania mexicana [19]): inactive
- inhibition at 0.01 µg/mL (Leishmania mexicana [20]): 44%
- inhibition at 0.01 µg/mL (Leishmania mexicana [21]): 67%
- inhibition at 0.1 µg/mL (Leishmania mexicana [22]): 72%
- inhibition at 0.1 µg/mL (Leishmania mexicana [23]): 85%
- inhibition at 1 µg/mL (Leishmania mexicana [24]): 87%
- inhibition at 1 µg/mL (Leishmania mexicana [25]): 94%
- inhibition at 10 µg/mL (Leishmania mexicana [26]): 93%
- inhibition at 10 µg/mL (Leishmania mexicana [27]): 98%
- inhibition (Leishmania mexicana [28]): Active
- Activity (Leishmania mexicana [29]): 8.5 ×10⁶ /ml
- Activity (Leishmania mexicana [30]): 4.3 ×10⁶ /ml
- Activity (Leishmania mexicana [31]): 0 mL⁻¹

Compound: MEGLUMINE ANTIMONATE
- inhibition (Leishmania mexicana [9]): 32%
- inhibition (Leishmania mexicana [10]): 54%
- inhibition (Leishmania mexicana [32]): 77%
- inhibition (Leishmania mexicana [12]): 33%
- inhibition (Leishmania mexicana [13]): 69%
- inhibition (Leishmania mexicana [33]): 93%
